Experimental data published in ChEMBL document CHEMBL1629504, “Synthesis, antitrichinnellosis and antiprotozoal activity of some novel thieno[2,3-d]pyrimidin-4(3H)-ones containing benzimidazole ring” (2010).
The source made the active and inactive calls. No cut-off for these calls is given here.

How the values were obtained:
Giardia muris = test: Antiprotozoal activity against Giardia muris infected in white mouse assessed as presence of cysts in mouse faeces at 0.5 ug/ml, po after 5 days by microscopy; type: functional, organism-based; conditions: Feces
How it was run: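 Infected white mice (five per group) dosed p.o. once daily by thin metal oesophageal probe, 0.5 µg/ml pro die as 0.5 ml DMSO solution, for 5 days; untreated and DMSO-only control groups. After the course, faeces stained with Lugol's solution and examined microscopically for cysts.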

Trichinella spiralis [1] = test: Antitrichinellosis activity against Trichinella spiralis assessed as parasites viability at 5 ug/ml after 24 hrs by stereomicroscopy; type: functional
How it was run: (§1)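 Encapsulated larvae, 100 per 1 ml physiological solution (Campbell's method), exposed to compound dissolved in DMSO at 5 µg/ml; incubated in a humid thermostatted chamber at 37 °C. Larval vitality checked by stereomicroscopy at 24 and 48 h.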

Trichinella spiralis [2] = test: Antitrichinellosis activity against Trichinella spiralis assessed as parasites viability at 5 ug/ml after 48 hrs by stereomicroscopy; type: functional; how it was run: as §1
Paramecium caudatum = test: Antiprotozoal activity against Paramecium caudatum assessed as parasites viability at 1 ug/ml after 15-20 mins by stereomicroscopy; type: functional
How it was run: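 Paramecia from dry-hay maceration culture; 2–3 drops of culture added to a drop of compound in DMSO (1 µg/ml) in a Petri dish. Motility and cell integrity followed stereomicroscopically over minutes after addition.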

With `CCOC(=O)c1sc2nc(CCSc3nc4cc(Cl)ccc4[nH]3)[nH]c(=O)c2c1C` the Activity (Giardia muris) was “Active”, the Efficacy (Trichinella spiralis [1]) was 0% and the Efficacy (Trichinella spiralis [2]) was 5.09%. The Activity (Paramecium caudatum) was “Active”.

With `CCCSc1ccc2[nH]c(NC(=O)OC)nc2c1` [ALBENDAZOLE] the Efficacy (Trichinella spiralis [1]) was 10.6% and the Efficacy (Trichinella spiralis [2]) was 14.8%.

`O=c1[nH]c(CCn2cnc3cc([N+](=O)[O-])ccc32)nc2sc3c(c12)CCCC3` was tested, and the Activity (Giardia muris) was “Active”, the Efficacy (Trichinella spiralis [1]) was 95.05% and the Efficacy (Trichinella spiralis [2]) was 95.05%. For the same molecule, the Activity (Paramecium caudatum) was “Active”.

For `CCOC(=O)c1sc2nc(CCSc3nc4ccccc4n3CC)[nH]c(=O)c2c1C`, the Activity (Giardia muris) was “Active”, the Efficacy (Trichinella spiralis [1]) was 39.07% and the Efficacy (Trichinella spiralis [2]) was 59.75%. For the same molecule, the Activity (Paramecium caudatum) was “Active”.

For `Cn1c(SCCc2nc3sc4c(c3c(=O)[nH]2)CCCC4)nc2ccccc21`, the Activity (Giardia muris) was “Active”, the Efficacy (Trichinella spiralis [1]) was 40.05% and the Efficacy (Trichinella spiralis [2]) was 89.9%. The Activity (Paramecium caudatum) was “Active”.

In the case of `CCOC(=O)c1sc2nc(CCn3cnc4ccccc43)[nH]c(=O)c2c1C`, the Activity (Giardia muris) is reported as “Active”, the Efficacy (Trichinella spiralis [1]) is reported as 79.8% and the Efficacy (Trichinella spiralis [2]) is reported as 85.3%. The Activity (Paramecium caudatum) was “Active”.

In the case of `O=c1[nH]c(CCSc2nc3ccccc3n2[N+](=O)[O-])nc2sc3c(c12)CCCC3`, the Activity (Giardia muris) is reported as “Active”, the Efficacy (Trichinella spiralis [1]) is reported as 90.1% and the Efficacy (Trichinella spiralis [2]) is reported as 90.1%. The Activity (Paramecium caudatum) was “Active”.

For `CCOC(=O)c1sc2nc(CCSc3nc4cc([N+](=O)[O-])ccc4[nH]3)[nH]c(=O)c2c1C`, the Activity (Giardia muris) was “Active”, the Efficacy (Trichinella spiralis [1]) was 50% and the Efficacy (Trichinella spiralis [2]) was 80.05%. The Activity (Paramecium caudatum) was “Active”.

With `CCCn1c(SCCc2nc3sc4c(c3c(=O)[nH]2)CCCC4)nc2ccccc21` the Activity (Giardia muris) was “Active”, the Efficacy (Trichinella spiralis [1]) was 84.8% and the Efficacy (Trichinella spiralis [2]) was 90.05%. The Activity (Paramecium caudatum) was “Active”.
